The text below walks through data of ChEMBL document CHEMBL1649084, “Novel trisubstituted benzimidazoles, targeting Mtb FtsZ, as a new class of antitubercular agents” (J Med Chem, 2011).

In data set [1] the test system is Mycobacterium tuberculosis. The data set is described as follows: Antimycobacterial activity against Mycobacterium tuberculosis H37Rv after 24 hrs by microplate Alamar Blue assay. Format: functional. Put shortly: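 MIC99 by microplate Alamar Blue: DMSO stocks serially diluted 2-fold in 96-well plates; Mtb grown in 7H9 + 10% OADC + 0.05% Tween-80, used at mid-log phase, added to OD600 0.005; 6 days at 37 °C, then AlamarBlue added and a further 24 h at 37 °C; read by colour change; triplicate.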

For the next data set, the system named is Vero. The data set is described as follows: Cytotoxicity against african green monkey Vero cells after 3 days by Alamar Blue assay. Format: cell-based. To be noted: chlorocebus sabaeus, 72 h.
Data set [2] concerns Mycobacterium tuberculosis. In words: Antimycobacterial activity against Mycobacterium tuberculosis H37Rv NHN382 after 24 hrs by microplate Alamar Blue assay. Format: functional.
The subject of data set [3] is Mycobacterium tuberculosis. The data set is described as follows: Antimycobacterial activity against Mycobacterium tuberculosis H37Rv W210 after 24 hrs by microplate Alamar Blue assay. Format: functional.
For data set [4], the target named is T1, Cell division protein FtsZ (Mycobacterium tuberculosis, UniProt P9WN95).
T1 sequence (P9WN95 whole entry): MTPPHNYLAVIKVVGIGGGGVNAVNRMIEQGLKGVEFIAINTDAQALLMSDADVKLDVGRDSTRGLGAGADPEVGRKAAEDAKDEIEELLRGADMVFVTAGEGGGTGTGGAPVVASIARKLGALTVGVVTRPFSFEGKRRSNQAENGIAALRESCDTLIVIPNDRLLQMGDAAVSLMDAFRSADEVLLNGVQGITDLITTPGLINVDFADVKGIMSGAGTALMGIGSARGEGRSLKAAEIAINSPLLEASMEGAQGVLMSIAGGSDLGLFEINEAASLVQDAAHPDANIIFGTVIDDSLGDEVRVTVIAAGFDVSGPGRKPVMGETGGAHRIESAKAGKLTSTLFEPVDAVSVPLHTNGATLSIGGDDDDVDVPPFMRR
The data set is described as follows: (§1) Inhibition of Mycobacterium tuberculosis FtsZ polymerization. In a few lines:
(§2)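 90° light scattering at 30 °C, excitation/emission 400 nm. Inhibitor at various concentrations preincubated in 50 mM MES, 5 mM MgCl2, 50 mM KCl, pH 6.5 to baseline. Mtb FtsZ (15 μM) then added; polymerization started with 5 mM GTP (20 μL into 1,000 μL final); monitored 30-60 min. DMSO-matched controls.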

Data set [5] concerns the target T2, Cell division protein FtsZ (Mycobacterium tuberculosis) (UniProt P9WN95).
T2 sequence (whole entry): T1 sequence (P9WN95 whole entry)
Described as §1. In a few lines: as §2

Structures are written as SMILES. Converted amounts (≈) assume the structure as drawn.

Regarding `CCN(CC)c1cc2[nH]c(C3CCCCC3)nc2cc1NC(=O)OCc1ccccc1`, in data set [1], the MIC99 was determined as 3.8 µM (≈ 1.6 µg/mL). Moreover, in the data set with Vero, the Cytotoxic concentration was > 400 µM.

In turn, `CCN(CC)c1cc2[nH]c(C3CCCCC3)nc2cc1NC(=O)c1ccc(OC)cc1` displayed an MIC99 in data set [1] of 7.4 µM (≈ 3.11 µg/mL). In the data set on Vero, the Cytotoxic concentration was > 400 µM.

The compound `CCCOC(=O)Nc1cc2nc(C3CCCCC3)[nH]c2cc1N(CC)CC` showed an MIC99 in data set [1] of 4.3 µM (≈ 1.6 µg/mL). The Cytotoxic concentration with Vero is > 400 µM.

In the case of `C=CCCOC(=O)Nc1cc2nc(C3CCCCC3)[nH]c2cc1N(CC)CC`, the MIC99 in data set [2] and in data set [3] was 4.2 µM (≈ 1.62 µg/mL) in each case. Further, the Cytotoxic concentration with Vero is > 400 µM.

As to `CCN(CC)c1cc2[nH]c(C3CCCCC3)nc2cc1NC(=O)c1ccc(Cl)cc1`, in data set [1], the MIC99 was determined as 14.1 µM (≈ 5.99 µg/mL). Further, in the data set with Vero, the Cytotoxic concentration is > 400 µM.

In the case of `CCN(CC)c1cc2[nH]c(C3CCCCC3)nc2cc1NC(=O)c1ccccc1`, the midpoint of inhibition in data set [4], the IC50, lay at 6.21 µM. In data set [5], the Activity result was “Dose-dependent effect”. This compound also yielded an MIC99 in data set [1] of 7.9 µM (≈ 3.09 µg/mL). For the same compound, in the data set with Vero, the Cytotoxic concentration was > 400 µM.

For `CCOC(=O)Nc1cc(NC(C)=O)c2[nH]c(-c3ccccc3)nc2c1`, the MIC99 turned out to be 2.3 µM (≈ 0.778 µg/mL) in data set [2] and 4.6 µM (≈ 1.56 µg/mL) in data set [3] (Mycobacterium tuberculosis, H37Rv W210, 24 h, read-out: MIC99). Besides, the Cytotoxic concentration in the data set on Vero was > 200 µM.

On to `O=C(Nc1cc2nc(C3CCCCC3)[nH]c2cc1N1CCCC1)OCc1ccccc1`, for which the MIC99 in data set [2] and in data set [3] was 3.7 µM (≈ 1.55 µg/mL) throughout. The Cytotoxic concentration in the data set on Vero is > 200 µM.

For the compound `CCCCOC(=O)Nc1cc2nc(C3CCCCC3)[nH]c2cc1N(CC)CC`, the MIC99 amounted to 2 µM (≈ 0.773 µg/mL) in data set [2] (Mycobacterium tuberculosis, H37Rv NHN382, 24 h, read-out: MIC99) and 4 µM (≈ 1.55 µg/mL) in data set [3]. The IC50 in data set [4] was determined as 7.69 µM. Further, in the data set with Vero, the Cytotoxic concentration is > 400 µM.

For `CCN(CC)c1cc2[nH]c(C3CCCCC3)nc2cc1NC(=O)c1ccc(C)cc1`, the MIC99 in data set [1] is 15.1 µM (≈ 6.11 µg/mL). In the data set on Vero, the Cytotoxic concentration is > 400 µM.

As for `CCCCOC(=O)Nc1cc2nc(C3CCCCC3)[nH]c2cc1N1CCCC1`, the MIC99 in data set [2] and in data set [3] was 1 µM (≈ 0.385 µg/mL) in each case. In the data set with Vero, the Cytotoxic concentration was > 200 µM.
